For experiment [1], the target named is Signal transducer and activator of transcription 3 (Homo sapiens, UniProt P40763). The experiment in a line: Binding affinity to recombinant human His/SUMO-tagged STAT3 (127 to 688 residues) expressed in Escherichia coli Rosetta (DE3) incubated for 1 hr by fluorescence polarization assay.
For experiment [2], the target named is T1, Protein cereblon/Signal transducer and activator of transcription 3 (Homo sapiens, UniProt P40763+Q96SW2). The experiment in a line: Protac activity at CRBN/STAT3 in human SUDHL1 cells assessed as degradation of STAT3 incubated for 16 hrs by Western blot analysis. Type of experiment: cell-based. In general terms: Immunoblotting shows a protein as a band on a membrane.
Target sequence in this assay (P40763 whole entry): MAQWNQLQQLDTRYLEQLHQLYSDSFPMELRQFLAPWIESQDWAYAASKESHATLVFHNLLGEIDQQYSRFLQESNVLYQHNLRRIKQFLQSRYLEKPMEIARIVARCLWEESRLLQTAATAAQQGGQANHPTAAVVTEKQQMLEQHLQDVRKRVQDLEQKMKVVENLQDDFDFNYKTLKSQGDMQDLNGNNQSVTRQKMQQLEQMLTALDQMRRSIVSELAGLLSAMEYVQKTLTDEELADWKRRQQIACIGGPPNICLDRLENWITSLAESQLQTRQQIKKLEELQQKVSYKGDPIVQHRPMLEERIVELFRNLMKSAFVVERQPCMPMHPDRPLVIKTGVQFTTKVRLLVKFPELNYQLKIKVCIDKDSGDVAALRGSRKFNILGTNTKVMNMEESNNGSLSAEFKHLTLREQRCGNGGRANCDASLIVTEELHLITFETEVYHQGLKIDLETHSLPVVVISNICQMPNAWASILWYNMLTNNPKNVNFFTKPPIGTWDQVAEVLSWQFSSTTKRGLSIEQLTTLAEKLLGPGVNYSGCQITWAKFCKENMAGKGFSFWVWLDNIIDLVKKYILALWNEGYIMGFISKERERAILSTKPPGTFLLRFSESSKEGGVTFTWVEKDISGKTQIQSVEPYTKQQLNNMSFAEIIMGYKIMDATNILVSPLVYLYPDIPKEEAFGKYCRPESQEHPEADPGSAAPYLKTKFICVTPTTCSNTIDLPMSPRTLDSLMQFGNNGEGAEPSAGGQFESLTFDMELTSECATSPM
Target sequence in this assay (Q96SW2 whole entry): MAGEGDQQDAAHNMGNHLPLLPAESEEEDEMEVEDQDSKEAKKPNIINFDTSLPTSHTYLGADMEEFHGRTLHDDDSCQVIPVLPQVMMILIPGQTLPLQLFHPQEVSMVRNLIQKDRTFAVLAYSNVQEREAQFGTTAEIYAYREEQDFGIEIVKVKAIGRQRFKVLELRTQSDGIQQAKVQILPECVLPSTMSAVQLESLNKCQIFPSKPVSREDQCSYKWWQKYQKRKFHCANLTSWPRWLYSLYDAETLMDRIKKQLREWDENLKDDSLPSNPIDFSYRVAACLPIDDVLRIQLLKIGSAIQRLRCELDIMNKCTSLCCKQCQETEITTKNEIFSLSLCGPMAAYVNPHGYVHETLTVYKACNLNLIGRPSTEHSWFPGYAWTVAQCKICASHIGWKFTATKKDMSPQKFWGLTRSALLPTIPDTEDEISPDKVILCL

Experiment [3] is described as follows: Antiproliferative activity against human MOLM16 cells assessed as reduction in cell viability incubated for 4 days by cell-titer glo luminescent assay. Type of experiment: functional, cell-based. The following applies: MOLM16, 96 h. The gist of the method:
(§1)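 Viability assay: cells incubated with serially diluted compounds for 4 days, viability read by CellTiter-Glo luminescence; IC50 from concentration–response.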

Another experiment has as its system SU-DHL-1. The experiment in a line: Antiproliferative activity against human SUDHL1 cells assessed as reduction in cell viability incubated for 4 days by cell-titer glo luminescent assay. The format is functional, cell-based. Conditions: SU-DHL-1, 96 h. The gist of the method:
as §1

The target of experiment [4] is T1, Protein cereblon/Signal transducer and activator of transcription 3. The experiment in a line: Protac activity at CRBN/STAT3 in human MOLM16 cells assessed as degradation of STAT3 at 0.01 to 10 uM incubated for 4 hrs by Western blot analysis. Type of experiment: cell-based. The gist of the method: (§2)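 Molm-16 cells treated 4 h with test compound at 0.01–10 μM, or control compounds at 10 μM. Lysates separated by SDS–PAGE, transferred to PVDF, blocked 1 h in 5% blocker/TBST, probed for each STAT protein, and detected by chemiluminescence.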
Target sequence in this assay (P40763 2-770 limits assumed): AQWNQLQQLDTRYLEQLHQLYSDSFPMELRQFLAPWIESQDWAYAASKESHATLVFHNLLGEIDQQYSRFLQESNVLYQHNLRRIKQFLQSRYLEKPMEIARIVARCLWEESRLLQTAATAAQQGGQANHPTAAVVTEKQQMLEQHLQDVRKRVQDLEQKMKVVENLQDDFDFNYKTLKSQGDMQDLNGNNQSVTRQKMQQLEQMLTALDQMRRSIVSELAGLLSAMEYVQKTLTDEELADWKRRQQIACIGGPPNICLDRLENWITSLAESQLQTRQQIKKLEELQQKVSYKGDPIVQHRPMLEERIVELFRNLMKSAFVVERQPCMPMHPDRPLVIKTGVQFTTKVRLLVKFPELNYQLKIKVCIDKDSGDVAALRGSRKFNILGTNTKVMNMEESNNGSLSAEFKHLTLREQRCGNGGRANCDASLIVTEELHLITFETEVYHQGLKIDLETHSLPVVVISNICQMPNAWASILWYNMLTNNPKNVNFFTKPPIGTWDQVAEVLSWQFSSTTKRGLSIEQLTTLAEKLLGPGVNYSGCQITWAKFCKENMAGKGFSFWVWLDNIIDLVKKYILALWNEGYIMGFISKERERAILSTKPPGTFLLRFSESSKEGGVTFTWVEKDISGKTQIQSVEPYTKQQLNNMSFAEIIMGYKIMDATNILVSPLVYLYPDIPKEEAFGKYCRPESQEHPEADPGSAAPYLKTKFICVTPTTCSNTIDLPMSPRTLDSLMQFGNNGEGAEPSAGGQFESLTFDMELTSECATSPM
Target sequence in this assay (Q96SW2 whole entry partner): as the sequence (Q96SW2 whole entry) above

Experiment [5] has as its target T2, Protein cereblon/Signal transducer and activator of transcription 1-alpha/beta (Homo sapiens) (UniProt P42224+Q96SW2). The experiment in a line: Protac activity at CRBN/STAT1 in human MOLM16 cells assessed as degradation of STAT1 at 0.01 to 10 uM incubated for 4 hrs by Western blot analysis. Type of experiment: cell-based. The procedure, abridged:
as §2

In experiment [6] the target is Protein cereblon/Signal transducer and activator of transcription 4 (Homo sapiens) (UniProt Q96SW2+Q14765). The experiment in a line: Protac activity at CRBN/STAT4 in human MOLM16 cells assessed as degradation of STAT4 at 0.01 to 10 uM incubated for 4 hrs by Western blot analysis. The format is cell-based. The gist of the method:
as §2

The target in experiment [7] is T1, Protein cereblon/Signal transducer and activator of transcription 3. The experiment in a line: Protac activity at CRBN/STAT3 in human SUDHL1 cells assessed as degradation of STAT3 at 0.01 to 10 uM incubated for 18 hrs by Western blot analysis. Type of experiment: cell-based. The gist of the method: (§3)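 SU-DHL-1 cells treated 18 h with test compound at 0.01–10 μM, or control compounds at 10 μM. Lysates separated by SDS–PAGE, transferred to PVDF, blocked 1 h in 5% blocker/TBST, probed for each STAT protein, and detected by chemiluminescence.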
Target sequence in this assay (P40763 2-770 limits assumed): as the sequence (P40763 2-770 limits assumed) above
Target sequence in this assay (Q96SW2 whole entry partner): as the sequence (Q96SW2 whole entry) above

Experiment [8] deals with T2, Protein cereblon/Signal transducer and activator of transcription 1-alpha/beta (Homo sapiens). The experiment in a line: Protac activity at CRBN/STAT1 in human SUDHL1 cells assessed as degradation of STAT1 at 0.01 to 10 uM incubated for 18 hrs by Western blot analysis. The format is cell-based. The gist of the method:
as §3

For experiment [9], the target named is Protein cereblon/Signal transducer and activator of transcription 2 (Homo sapiens) (UniProt Q96SW2+P52630). Description: Protac activity at CRBN/STAT2 in human SUDHL1 cells assessed as degradation of STAT2 at 0.01 to 10 uM incubated for 18 hrs by Western blot analysis. The format is cell-based. The procedure, abridged: as §3
The target of experiment [10] is Protein cereblon/Signal transducer and activator of transcription 6 (Homo sapiens) (UniProt P42226+Q96SW2). Description: Protac activity at CRBN/STAT6 in human SUDHL1 cells assessed as degradation of STAT6 at 0.01 to 10 uM incubated for 18 hrs by Western blot analysis. Type of experiment: cell-based. The procedure, abridged: as §3
For experiment [11], the species on record is Homo sapiens. Description: Selectivity index, ratio of protac activity at CRBN/STAT2 in human MOLM16 cells to protac activity at CRBN/STAT3 in human MOLM16 cells. The format is cell-based. The procedure, abridged: (§4)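 Molm-16 cells treated 4 h with compound at 0.01–10 μM, or controls at 10 μM. Western blot of lysates: SDS–PAGE, PVDF, 1 h block in 5% blocker/TBST, primary and secondary antibodies, chemiluminescent detection. STAT1, -2, -4, -5A/B and -6 levels read against STAT3 to give degradation selectivity.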

Experiment [12] is filed under the species Homo sapiens. The experiment in a line: Selectivity index, ratio of protac activity at CRBN/STAT4 in human MOLM16 cells to protac activity at CRBN/STAT3 in human MOLM16 cells. The format is cell-based. The gist of the method:
as §4

The species entered for experiment [13] is Homo sapiens. The experiment in a line: Selectivity index, ratio of protac activity at CRBN/STAT5A in human MOLM16 cells to protac activity at CRBN/STAT3 in human MOLM16 cells. The format is cell-based. The gist of the method: as §4
Experiment [14] is filed under the species Homo sapiens. Description: Selectivity index, ratio of protac activity at CRBN/STAT5B in human MOLM16 cells to protac activity at CRBN/STAT3 in human MOLM16 cells. Type of experiment: cell-based. The gist of the method:
as §4

For experiment [15], the species on record is Homo sapiens. Description: Selectivity index, ratio of protac activity at CRBN/STAT6 in human MOLM16 cells to protac activity at CRBN/STAT3 in human MOLM16 cells. The format is cell-based. The procedure, abridged:
as §4

Experiment [16] is filed under the species Homo sapiens. Description: Selectivity index, ratio of protac activity at CRBN/STAT2 in human SUDHL1 cells to protac activity at CRBN/STAT3 in human SUDHL1 cells. The format is cell-based. The gist of the method:
(§5)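 SU-DHL-1 cells treated 18 h with compound at 0.01–10 μM, or controls at 10 μM. Immunoblotting used SDS–PAGE, PVDF transfer, 1 h block in 5% blocker/TBST, primary and secondary antibodies and chemiluminescence. Levels of other STAT family members compared with STAT3 to express degradation selectivity.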

Experiment [17] is filed under the species Homo sapiens. Description: Selectivity index, ratio of protac activity at CRBN/STAT4 in human SUDHL1 cells to protac activity at CRBN/STAT3 in human SUDHL1 cells. The format is cell-based. The procedure, abridged: as §5
For experiment [18], the species on record is Homo sapiens. Description: Selectivity index, ratio of protac activity at CRBN/STAT5B in human SUDHL1 cells to protac activity at CRBN/STAT3 in human SUDHL1 cells. The format is cell-based. The procedure, abridged:
as §5

Experiment [19] concerns Mus musculus. The experiment in a line: In vivo degradation of STAT3 in SCID mouse xenografted with MOLM-16 cells at 50 mg/kg, iv measured upto 1 hr by Western blot analysis relative to control. Type of experiment: functional. The gist of the method: (§6)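 SCID mice bearing subcutaneous Molm-16 tumors (3 × 10^6 cells in Matrigel; treated at ~150 mm3) given a single intravenous dose in 10% PEG400 + 90% PBS, or vehicle. Tumors harvested at time points. Lysates immunoblotted for total STAT3 and pSTAT3 Y705, compared with vehicle control.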

Experiment [20] has as its system Mus musculus. The experiment in a line: In vivo degradation of STAT3 in SCID mouse xenografted with MOLM-16 cells at 50 mg/kg, iv measured upto 72 hrs by Western blot analysis relative to control. The format is functional. The procedure, abridged:
as §6

Experiment [21] deals with Mus musculus. The experiment in a line: In vivo degradation of phosphorylated STAT3 Y705 in SCID mouse xenografted with MOLM-16 cells at 50 mg/kg, iv measured upto 1 hr by Western blot analysis relative to control. The format is functional. The procedure, abridged:
as §6

Experiment [22] has as its system Mus musculus. Description: In vivo degradation of phosphorylated STAT3 Y705 in SCID mouse xenografted with MOLM-16 cells at 50 mg/kg, iv measured upto 72 hrs by Western blot analysis relative to control. The format is functional. The procedure, abridged: as §6
Experiment [23] in a line: Antitumor activity against human MOLM16 cells xenografted in […] mouse assessed as tumor regression at 25 or 50 mg/kg, iv administered 3 times per week for 3 weeks. Type of experiment: functional.

Activity calls are given as the source filed them. No cut-off for these calls is given here. A value given as a limit tells only on which side of the number the result lay.

Sequence of Protein cereblon/Signal transducer and activator of transcription 2 (Homo sapiens) (P52630 whole entry, looked up): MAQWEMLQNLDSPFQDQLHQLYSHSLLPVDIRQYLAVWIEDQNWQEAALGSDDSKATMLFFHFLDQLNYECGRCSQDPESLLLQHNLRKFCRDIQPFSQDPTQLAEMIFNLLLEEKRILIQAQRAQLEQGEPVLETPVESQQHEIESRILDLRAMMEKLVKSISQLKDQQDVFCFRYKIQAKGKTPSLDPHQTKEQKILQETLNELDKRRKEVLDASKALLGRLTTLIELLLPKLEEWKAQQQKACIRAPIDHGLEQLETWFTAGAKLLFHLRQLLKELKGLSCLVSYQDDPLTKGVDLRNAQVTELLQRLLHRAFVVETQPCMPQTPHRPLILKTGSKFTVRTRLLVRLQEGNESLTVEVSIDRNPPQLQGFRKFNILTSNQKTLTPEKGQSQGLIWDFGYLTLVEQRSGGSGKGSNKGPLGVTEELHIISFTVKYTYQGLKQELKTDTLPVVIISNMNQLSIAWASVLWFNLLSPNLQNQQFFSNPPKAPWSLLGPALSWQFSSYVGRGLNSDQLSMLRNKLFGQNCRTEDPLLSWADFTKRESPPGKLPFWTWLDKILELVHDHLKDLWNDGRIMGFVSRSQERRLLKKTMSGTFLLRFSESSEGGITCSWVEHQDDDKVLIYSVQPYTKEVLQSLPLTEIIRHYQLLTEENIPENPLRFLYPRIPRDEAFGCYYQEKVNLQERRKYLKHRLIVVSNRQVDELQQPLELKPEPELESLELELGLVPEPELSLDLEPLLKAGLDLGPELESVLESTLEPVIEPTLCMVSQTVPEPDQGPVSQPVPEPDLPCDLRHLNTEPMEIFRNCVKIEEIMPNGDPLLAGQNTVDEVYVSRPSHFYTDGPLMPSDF
Sequence of Protein cereblon/Signal transducer and activator of transcription 2 (Homo sapiens) (Q96SW2 whole entry, looked up): as the sequence (Q96SW2 whole entry) above
Sequence of Signal transducer and activator of transcription 3 (P40763 whole entry, the tested form may be a part): as the sequence (P40763 whole entry) above

For orientation: Kd means a measure of binding affinity in units of concentration. By DC50 is commonly meant the midpoint of the concentration-degradation curve. As usually defined, the IC50 is the concentration at which inhibition is half-maximal. Take `NC(=O)CC[C@H](NC(=O)[C@@H]1CC[C@@H]2CCN(C(=O)CCCCCC#Cc3cccc4c3CN(C3CCC(=O)NC3=O)C4=O)C[C@H](NC(=O)c3cc4cc(C(F)(F)P(=O)(O)O)ccc4[nH]3)C(=O)N21)C(=O)NC(c1ccccc1)c1ccccc1` (some centres undefined): the Kd in [1] is 44 nM. For the same molecule, the 50% degradation concentration (DC50) in experiment [2] was found to be 28 nM. Besides, the 50% inhibitory concentration (IC50) amounted to 13 nM in [3] and 610 nM in the experiment on SU-DHL-1. For the same molecule, the outcome in experiment [4] and in experiment [7] was Active. The outcome in experiment [5], in experiment [6], in experiment [8], in experiment [9] and in experiment [10] was inactive. Also, the Ratio in the experiment listed under Homo sapiens [11], in the experiment listed under Homo sapiens [12], in the experiment listed under Homo sapiens [13], in the experiment filed under Homo sapiens [14], in the experiment filed under Homo sapiens [15] and in the experiment filed under Homo sapiens [16] was > 100 each time. Moreover, the Ratio in the experiment filed under Homo sapiens [17] and in the experiment filed under Homo sapiens [18] was > 100 throughout. The Activity with Mus musculus [19] is listed as >95%; in the experiment on Mus musculus [20] it was >95%; in the experiment on Mus musculus [21], >90%; with Mus musculus [22], >90%; in [23] it was 100%.

The values above are taken from ChEMBL document CHEMBL4354826, “Structure-Based Discovery of SD-36 as a Potent, Selective, and Efficacious PROTAC Degrader of STAT3 Protein” (J Med Chem, 2019).
